≈ marks a conversion by molar mass, not a printed value.

This passage reports selectivity ratio, IC50 and Activity results from ChEMBL document CHEMBL1138607, “Synthesis of novel thiourea, thiazolidinedione and thioparabanic acid derivatives of 4-aminoquinoline as potent antimalarials” (Bioorg Med Chem Lett, 2009).

A short description of data set [1]: Selectivity index, ratio of IC50 for african green monkey (Cercopithecus aethiops) Vero cells to IC50 for Plasmodium falciparum 3D7. To be noted: read-out: Ratio IC50. The data set is classed as toxicity, cell-based. A digest of the protocol: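 P. falciparum 3D7 was tested by SYBR Green I fluorescence at 0.5% parasitaemia: two-fold dilutions from 500 ng/mL (seven concentrations), duplicate wells, 72 h, then lysis buffer with dye. Vero cells (1 × 10⁴/well) got MTT after 72 h with compound. Each IC₅₀ came from non-linear regression dose–response curves; selectivity index is the Vero/3D7 ratio.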

Data set [2] concerns Plasmodium falciparum. Description: Antimalarial activity against chloroquine-sensitive Plasmodium falciparum 3D7 after 72 hrs by SYBR Green assay. Particulars: 3D7, 72 h.
Data set [3] has as its system Plasmodium yoelii. Description: Antiplasmodial activity as reduced parasitaemia against chloroquine-resistant Plasmodium yoelii N67 infected Swiss mice (Mus musculus) at 50 mg/kg/day after 4 days. The data set is classed as functional. More on the design: scale not given: the % may be the effect or the level left. An outline of the steps: (§1)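 Swiss mice inoculated on day 0 with 1×10⁶ P. yoelii N-67 parasitized RBC. Groups of five received 50 mg/kg/day intraperitoneally, once daily on days 0–3, as aqueous suspensions with a few drops of Tween 80. Parasitaemia read from thin blood smears. Percent suppression calculated from the group mean against untreated infected controls.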

In data set [4] the test system is Plasmodium yoelii. Nature of the data set: Antiplasmodial activity as reduced parasitaemia against chloroquine-resistant Plasmodium yoelii N67 infected Swiss mice (Mus musculus) at 50 mg/kg/day intraperitoneal dose after 10 days. The data set is classed as functional. More on the design: scale not given: the % may be the effect or the level left. An outline of the steps: as §1

In data set [5] the test system is Plasmodium yoelii. Nature of the data set: Antiplasmodial activity as reduced parasitaemia against chloroquine-resistant Plasmodium yoelii N67 infected Swiss mice (Mus musculus) at 10 mg/kg/day peroral dose after 4 days. The data set is classed as functional. More on the design: scale not given: the % may be the effect or the level left. To be noted: route oral. An outline of the steps: (§2)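 Swiss mice inoculated on day 0 with 1×10⁶ P. yoelii N-67 parasitized RBC. […] Parasitaemia read from thin blood smears. Percent suppression calculated from the group mean against untreated infected controls.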

The subject of data set [6] is Plasmodium yoelii. Nature of the data set: Antiplasmodial activity as reduced parasitaemia against chloroquine-resistant Plasmodium yoelii N67 infected Swiss mice (Mus musculus) at 10 mg/kg/day peroral dose over 10 days. It is filed as functional. More on the design: scale not given: the % may be the effect or the level left. To be noted: route oral. A digest of the protocol:
as §2

Take `CCCCN1C(=O)C(=O)N(CCCNc2ccnc3cc(Cl)ccc23)C1=S`: the selectivity ratio in data set [1] is 27.2. In data set [2], this compound gave an IC50 of 0.0697 µg/mL (≈ 0.172 µM).
Take `O=C1C(=O)N(c2ccccc2Cl)C(=S)N1CCNc1ccnc2cc(Cl)ccc12`: the selectivity ratio in data set [1] came to 3.36. The IC50 in data set [2] amounted to 0.199 µg/mL (≈ 0.448 µM).
Turning to `S=C(NCCNc1ccnc2cc(Cl)ccc12)Nc1ccccc1`, the selectivity ratio in data set [1] is 997. This compound also had a half-inhibitory concentration (IC50) in data set [2] of 0.00922 µg/mL (≈ 0.0258 µM).
In the same order, the values of `C=CC/N=C1\SC(=O)C(=O)N1CCCNc1ccnc2cc(Cl)ccc12` are 475 and 0.112 µg/mL (≈ 0.287 µM).
For the compound `S=C(NCCCNc1ccnc2cc(Cl)ccc12)Nc1ccccc1`, in data set [1], the selectivity ratio was determined as 968. Besides, in data set [2], the IC50 is 0.01 µg/mL (≈ 0.027 µM).
Regarding `O=C1S/C(=N\c2ccccc2Cl)N(CCCNc2ccnc3cc(Cl)ccc23)C1=O`, in data set [1], the selectivity ratio came out at 434. Further, in data set [2], the IC50 is 0.0175 µg/mL (≈ 0.0381 µM).
Consider `CCCCN1C(=O)C(=O)N(CCNc2ccnc3cc(Cl)ccc23)C1=S`, for which the selectivity ratio in data set [1] was found to be 406. Also, in data set [2], the midpoint of inhibition, the IC50, lay at 0.0331 µg/mL (≈ 0.0846 µM).
The matching figures for `S=C(NCCNc1ccnc2cc(Cl)ccc12)Nc1ccccc1Cl`: 332 and 0.0205 µg/mL (≈ 0.0524 µM).
As for `S=C(NCCCNc1ccnc2cc(Cl)ccc12)Nc1ccccc1Cl`, the selectivity ratio in data set [1] was 1110. Further, in data set [3], the Activity was 16.82%. The compound also came in with an IC50 in data set [2] of 0.0102 µg/mL (≈ 0.0251 µM).
On to `O=C1C(=O)N(c2ccccc2)C(=S)N1CCCNc1ccnc2cc(Cl)ccc12`, for which, in data set [1], the selectivity ratio was 65.5. This compound also showed a half-maximal inhibitory concentration (IC50) in data set [2] of 0.151 µg/mL (≈ 0.354 µM).
In the same order, the values of `O=C1S/C(=N\c2ccccc2)N(CCCNc2ccnc3cc(Cl)ccc23)C1=O` are 637 and 0.011 µg/mL (≈ 0.026 µM).
Regarding `CCCCNC(=S)NCCNc1ccnc2cc(Cl)ccc12`, in data set [1], the selectivity ratio was found to be 750. The figures for the Activity in data set [3] and in data set [4] were 99.27% and 50.5%, respectively. Further, in data set [2], the midpoint of inhibition, the IC50, lay at 0.00607 µg/mL (≈ 0.018 µM).
Take `O=C1C(=O)N(c2ccccc2Cl)C(=S)N1CCCNc1ccnc2cc(Cl)ccc12`: the selectivity ratio in data set [1] worked out at 122. The compound further registered a 50% inhibitory concentration (IC50) in data set [2] of 0.0397 µg/mL (≈ 0.0864 µM).
In the same order, the values of `CCCC/N=C1\SC(=O)C(=O)N1CCNc1ccnc2cc(Cl)ccc12` are 480 and 0.0174 µg/mL (≈ 0.0446 µM).
As for `CCCC/N=C1\SC(=O)C(=O)N1CCCNc1ccnc2cc(Cl)ccc12`, the selectivity ratio in data set [1] was found to be 256. This compound also showed a concentration for half-maximal inhibition (IC50) in data set [2] of 0.011 µg/mL (≈ 0.0272 µM).
The matching figures for `O=C1S/C(=N\c2ccccc2)N(CCNc2ccnc3cc(Cl)ccc23)C1=O`: 605 and 0.0295 µg/mL (≈ 0.0718 µM).
The matching figures for `C=CCNC(=S)NCCCNc1ccnc2cc(Cl)ccc12`: 582 and 0.042 µg/mL (≈ 0.125 µM).
As to `C=CCN1C(=O)C(=O)N(CCNc2ccnc3cc(Cl)ccc23)C1=S`, the selectivity ratio in data set [1] turned out to be 141. Besides, in data set [2], the half-inhibitory concentration (IC50) worked out at 0.104 µg/mL (≈ 0.278 µM).
Regarding `C=CC/N=C1\SC(=O)C(=O)N1CCNc1ccnc2cc(Cl)ccc12`, the selectivity ratio in data set [1] was 603. The compound further had an IC50 in data set [2] of 0.0324 µg/mL (≈ 0.0865 µM).
In the same order, the values of `O=C1C(=O)N(c2ccccc2)C(=S)N1CCNc1ccnc2cc(Cl)ccc12` are 118 and 0.119 µg/mL (≈ 0.29 µM).
For `O=C1S/C(=N\c2ccccc2Cl)N(CCNc2ccnc3cc(Cl)ccc23)C1=O`, in data set [1], the selectivity ratio worked out at 543. In addition, the Activity in data set [3] turned out to be 5.45%. Besides, the IC50 in data set [2] came to 0.0121 µg/mL (≈ 0.0272 µM).
`C=CCNC(=S)NCCNc1ccnc2cc(Cl)ccc12`: in data set [1], the selectivity ratio was determined as 668. In data set [2], this compound showed a half-inhibitory concentration (IC50) of 0.0261 µg/mL (≈ 0.0814 µM).
The matching figures for `C=CCN1C(=O)C(=O)N(CCCNc2ccnc3cc(Cl)ccc23)C1=S`: 80.4 and 0.0548 µg/mL (≈ 0.141 µM).
Consider `CCN(CC)CCCC(C)Nc1ccnc2cc(Cl)ccc12` (centres undefined) [CHLOROQUINE], for which the Activity in data set [5] stood at 99.05%; in data set [6], 73.92%.
For `CCCCNC(=S)NCCCNc1ccnc2cc(Cl)ccc12`, the selectivity ratio in data set [1] was found to be 600. Besides, the IC50 in data set [2] came out at 0.0118 µg/mL (≈ 0.0337 µM).

By IC50 is commonly meant the concentration needed to halve the response being measured.
